# The sample as a whole holds a higher share of hits than the screen did.
# T cruzi repl = blocks replication of Trypanosoma cruzi; T. cruzi beta-gal in NIH3T3, luminescence, 90 h; hit rate 1.4% among 300,000; inhibition, % (concentration not given with the values);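 active = mean inhibition across valid replicates above about 55%, limit read from the data; inconclusive = mean below that limit but half or more replicates reach it; inactive = mean below it, under half of replicates reach it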;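 note: signal also drops with host cell toxicity which is not excluded here; 0% = plate median of DMSO wells and 100% = zero luminescence signal; higher percent means less beta-gal luminescence so fewer parasites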
#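 compound dosing = single 50 nL compound addition per well in DMSO | material = NIH/3T3 host cells with β-galactosidase reporter T. cruzi | input = 5,000 host fibroblasts per well | timing = ≥90 h infection period, 3 h prior cell attachment | read-out basis = percent inhibition of parasite-derived β-gal signal | detection = GalScreen β-gal luminescence, detergent lysis, 60 min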
# DTT redox prof = compounds producing H2O2 with reducing agent – biochemical, NIH compound library profiling, artefact control for MLSCN library redox annotation, primary screen. hit rate 0.03% among 200,000. activation, % at 10 µM. DTT-dependent redox cycling H2O2, phenol red/HRP absorbance; 100% = 100 µM peroxide control, 0% = buffer. AID 878;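 active = activation of at least 50% relative to the plate's high and low controls in the primary single-dose screen; inactive = activation below 50%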;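 note: compound incubated with DTT at 0.8 mM final as the reducing agent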
# Lmaj promast = Leishmania major promastigote growth inhibition; Leishmania major promastigotes, resazurin fluorescence viability; inhibition, % at 10 µM; hit rate 9% among 200,000; AID 1063; in the data active = inhibition above about 50%;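 note: promastigotes grown with compound for 44 hours at 28 °C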
# Hep lipid drop = modulators of hepatic lipid droplet formation. AML12 mouse hepatocytes, oleate lipid droplets, BODIPY imaging. inhibition, % at 6.5 µM. hit rate 0.4% among 240,000;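 active = lipid droplet intensity inhibited by at least 50%, with more than 500 cells counted; inconclusive = wells with under 300 cells, treated as cytotoxic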
#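 Assay system: AML12 mouse liver cells | Compound: 6.5 µM single-point dosing | Schedule: Overnight exposure | Technique: Fluorescence imaging, 20x objective, two fields per well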
# MPTP inh = permeability transition pore inhibition; inhibition, % at 10 µM; hit rate 1.4% among 360,000; AID 602449; isolated mouse mitochondria, Ca2+ swelling absorbance, 30 min;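 active = inhibition of 50% or more, scaled per plate between neutral and stimulator controls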;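 note: 0% = DMSO wells given calcium and 100% = 1 mM EGTA wells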
# MPTP counter = mitochondrial membrane potential, counter-screen | inhibition, % at 10 µM | hit rate 78% among 5,000 | shares compounds with MPTP inh | isolated mitochondria, Rhodamine 123 fluorescence; in the data active = inhibition above about 22%;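 note: 0% = DMSO vehicle and 100% = positive control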
# MPTP abs DR = MPTP inhibition, dose response swelling confirmation | shares compounds with MPTP inh | isolated mitochondria swelling, absorbance | IC50, µM | hit rate 58% among 780 | AID 651561; in the data active = IC50 below about 20 µM
# MPTP counter DR = counter-screen for mitochondrial permeability transition pore inhibitors, dose response. isolated mitochondria counterscreen, fluorescence read-out. shares compounds with MPTP inh. IC50, µM. hit rate 49% among 780; in the data active = IC50 below about 80 µM
# Starred values were filed as active, the others as inactive; i = inactive; u = inconclusive; x = no result shown.
SMILES,T cruzi repl,DTT redox prof,Lmaj promast,Hep lipid drop,MPTP inh,MPTP counter,others
C=C(C)c1cccc(C(C)(C)NC(=O)Nc2ccc(C(C)=O)cc2)c1,5.4,-0.4,-2.4,37.2,82.3*,83.0*,
C[C@@H]1CN([C@H](C)CO)C(=O)CCCn2cc(nn2)CO[C@H]1CN(C)C(=O)C1CC1,x,x,x,x,0.1,x,
Cc1ccc(Nc2ncnc3ccccc23)cc1,-8.5,-0.8,36.2,45.9,0.5,x,
CCN(C(=O)c1ccco1)c1nc(CC(=O)Nc2ccc(Cl)cc2)cs1,13.1,1.1,1.3,x,5.8,x,
CCc1cc(C(=O)N2CCCC(CCC(=O)NCc3cccc(OC)c3)C2)no1 (stereo not drawn),-3.9,-1.1,-4.2,-2.2,1.8,x,
CCOC(=O)N1CCN(C(=O)COC(=O)C2CCN(S(=O)(=O)c3c(Cl)cccc3Cl)CC2)CC1,-4.5,x,x,x,-1.8,x,
Cc1cccc(NC(=S)NCCC(c2ccccc2)c2ccccc2)c1,35.0,x,96.6*,-9.3,87.3*,99.6*,
O=C(Nc1ccc(F)cc1)C1C2CCC3C(CCC21)C3(Cl)Cl (stereo not drawn),-15.3,x,x,-2.5,61.7*,73.6*,
Cc1cc(C)n(-c2cccc(CN(C)Cc3nc(-c4cnccn4)no3)c2)n1,-9.4,-0.1,-1.0,-4.6,-0.7,x,
O=[N+]([O-])c1ccc(Sc2n[nH]c(-c3ccc(Cl)cc3Cl)n2)nc1,-29.6,2.1,-5.1,x,90.4*,0.2,MPTP abs DR=19.8*;MPTP counter DR=5.76*
S=C(Nc1ccc(Br)cc1)Nc1ccc2c(c1)OCCO2,-14.4,x,x,7.3,80.8*,106.2*,
Cc1ccc(-c2nc(CSc3nc4ccccc4c(=O)n3C)cs2)cc1,-13.7,2.3,75.8*,-7.5,100.3*,45.2*,
N/C(=N\N=C/c1ccc(Br)cc1)N/N=C\c1ccc(Br)cc1,39.5,12.8,0.5,14.6,58.7*,-6.2,MPTP abs DR=i;MPTP counter DR=37.4*
Cc1cc(/C=N/Nc2nc(N3CCOCC3)nc(N3CCOCC3)n2)c(C)n1-c1ccccc1,44.6,0.3,7.7,-4.1,-1.1,x,
COc1ccc(C(=O)CSc2nnc(Cn3cnc4ccccc43)o2)cc1,0.7,-0.3,0.6,x,84.0*,65.9*,
OC(c1cc(F)cc(Cl)c1)c1ncc(-c2ccc(Cl)cc2)[nH]1 (stereo not drawn),x,x,x,x,21.3,x,
CCOC(=O)c1cc(NC(=O)COc2ccc([N+](=O)[O-])cc2)cc(C(=O)OCC)c1,11.4,0.1,-7.4,2.3,50.3*,56.1*,
OCCN1CCN(c2ncnc3c2ncn3[C@H]2CN(Cc3cccs3)C[C@@H](CO)O2)CC1,x,x,x,x,57.1*,-2.6,MPTP abs DR=>100;MPTP counter DR=>80
CC/S(C)=N/S(=O)(=O)c1ccc(C)cc1 (stereo not drawn),7.9,-1.0,-7.4,-4.0,0.8,x,
Cc1cc(=O)[nH]c(SCC(=O)C23CC4CC(CC(C4)C2)C3)c1C#N,-5.5,2.0,-4.6,15.4,85.3*,84.4*,
CC1CCCCN1S(=O)(=O)c1ccc(C(=O)Nc2ccccc2-c2nc3ccccc3[nH]2)cc1 (stereo not drawn),49.8,0.0,24.2,-14.9,74.2*,74.6*,
COc1ccc(C(=O)N(C)CC2CCN(CCc3cccc(C(F)(F)F)c3)CC2)cc1C,44.6,x,x,1.1,53.1*,-3.2,MPTP abs DR=11.8*;MPTP counter DR=42.1*
CCCC1(CCC)NC(=O)N(CC(=O)Nc2ccc3c(c2)OCCO3)C1=O,x,x,x,x,-0.3,x,
COc1ccc(NC(=O)N(C2CCCCC2)C(C)c2ccco2)c(OC)c1 (stereo not drawn),18.7,1.2,39.5,x,1.8,x,
O=C(NCc1ccc(OC(F)(F)F)cc1)C1CC2Cn3c(nc4ccccc43)C2N1c1ccccc1 (stereo not drawn),21.5,x,x,13.2,-0.1,x,
NNC(=O)[C@H](Cc1ccccc1)NC(=O)NCCc1ccccc1,-11.5,x,x,-1.0,-0.1,x,
CC1CCCN(C(=O)N2c3ccccc3Sc3ccccc32)C1 (stereo not drawn),31.5,-0.1,5.2,-3.6,-1.0,x,
Cc1ccc(S(=O)(=O)N2CCC(C(=O)OCC(=O)NCc3cccc(Cl)c3)CC2)cc1C,x,x,x,x,-0.5,x,
CCOC(=O)c1c(-c2ncc(C(F)(F)F)cc2Cl)noc1C,-24.8,-0.1,-2.2,3.3,0.4,x,
CCOc1ccc(S(=O)(=O)NCc2ccncc2)cc1,-65.3,0.0,-2.5,-111.9,99.4*,84.5*,
